From ChEMBL document CHEMBL4725432, “Dethioacylation by Sirtuins 1-3: Considerations for Drug Design Using Mechanism-Based Sirtuin Inhibition” (ACS Med Chem Lett, 2020)
Where a name gives a salt, the structure may show the parent alone. The source made the active and inactive calls. No cut-off for these calls is given here. Residues, ends and D or L forms follow the SMILES beside them. *: point of attachment. Cbz = O=C(OCc1ccccc1)*; Tfa = O=C(C(F)(F)F)*; NHiPr = CC(C)N*

Biological target: T1, NAD-dependent protein deacetylase sirtuin-1 (Homo sapiens) (UniProt Q96EB6)
T1 sequence (whole entry): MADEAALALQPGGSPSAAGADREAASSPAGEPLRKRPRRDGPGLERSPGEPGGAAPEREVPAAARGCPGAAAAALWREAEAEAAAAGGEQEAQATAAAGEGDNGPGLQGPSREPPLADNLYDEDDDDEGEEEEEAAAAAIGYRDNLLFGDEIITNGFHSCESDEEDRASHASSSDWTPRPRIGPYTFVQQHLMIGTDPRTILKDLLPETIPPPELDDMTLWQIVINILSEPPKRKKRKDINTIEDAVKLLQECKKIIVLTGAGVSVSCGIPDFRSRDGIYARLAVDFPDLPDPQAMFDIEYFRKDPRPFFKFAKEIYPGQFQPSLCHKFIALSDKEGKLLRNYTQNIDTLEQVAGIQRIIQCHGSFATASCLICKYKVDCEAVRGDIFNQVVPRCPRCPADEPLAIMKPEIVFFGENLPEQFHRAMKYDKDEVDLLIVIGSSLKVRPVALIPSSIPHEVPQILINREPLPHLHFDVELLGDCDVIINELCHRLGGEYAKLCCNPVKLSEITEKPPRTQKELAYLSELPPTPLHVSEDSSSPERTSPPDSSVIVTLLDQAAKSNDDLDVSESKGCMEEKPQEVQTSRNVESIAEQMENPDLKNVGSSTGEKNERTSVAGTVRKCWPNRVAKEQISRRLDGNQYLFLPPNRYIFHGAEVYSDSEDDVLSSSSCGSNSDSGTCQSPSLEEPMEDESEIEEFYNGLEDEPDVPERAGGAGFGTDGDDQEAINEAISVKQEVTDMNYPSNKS
Assay: Inhibition of human recombinant N-terminal GST-tagged SIRT1 (193 to 741 residues) expressed in Escherichia coli using Ac-Gln-Pro-Lys-Lys(Ac)-AMC (oxo-10) as substrate at 100 uM by fluorescence assay relative to control
Conditions: not given

Row | inhibition [%] | Compound
1 | 29 | CC(C)NC(=O)[C@H](Cc1c[nH]c2ccccc12)NC(=O)[C@H](CCCCNC(=O)C(F)F)NC(=O)OCc1ccccc1
2 | 24 | CC(C)NC(=O)[C@H](Cc1c[nH]c2ccccc12)NC(=O)[C@H](CCCCNC(=O)C(F)(F)F)NC(=O)OCc1ccccc1 (Cbz-Lys(Tfa)-Trp-NHiPr)

Biological target: T2, NAD-dependent protein deacetylase sirtuin-1 (Homo sapiens, UniProt Q96EB6)
T2 sequence (Q96EB6 whole entry): T1 sequence (whole entry)
Assay: Inhibition of human recombinant N-terminal GST-tagged SIRT1 (193 to 741 residues) expressed in Escherichia coli using Ac-Gln-Pro-Lys-Lys(Ac)-AMC (oxo-10) as substrate by fluorescence assay
Conditions: not given

Row | IC50 [nM] | Compound
3 | 1130 | CCCCNC(=S)NCCCC[C@H](NC(=O)OCc1ccccc1)C(=O)N[C@@H](Cc1c[nH]c2ccccc12)C(=O)NC(C)C
4 | 540 | CCCC(=S)NCCCC[C@H](NC(=O)OCc1ccccc1)C(=O)N[C@@H](Cc1c[nH]c2ccccc12)C(=O)NC(C)C

Biological target: T3, NAD-dependent protein deacetylase sirtuin-2 (Homo sapiens, UniProt Q8IXJ6)
T3 sequence (Q8IXJ6 whole entry): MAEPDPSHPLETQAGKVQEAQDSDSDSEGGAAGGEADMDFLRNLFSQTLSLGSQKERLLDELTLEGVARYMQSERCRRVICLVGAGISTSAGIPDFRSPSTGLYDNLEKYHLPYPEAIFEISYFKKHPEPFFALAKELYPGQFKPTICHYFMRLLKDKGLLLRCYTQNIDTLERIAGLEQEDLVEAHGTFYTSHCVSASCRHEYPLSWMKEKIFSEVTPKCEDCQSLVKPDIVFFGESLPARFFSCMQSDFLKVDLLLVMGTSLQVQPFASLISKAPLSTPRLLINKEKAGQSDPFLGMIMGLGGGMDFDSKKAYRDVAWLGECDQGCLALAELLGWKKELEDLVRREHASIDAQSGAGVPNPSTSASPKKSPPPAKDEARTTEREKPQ
Assay: Inhibition of human C-terminal His-tagged SIRT2 (50 to 356 residues) expressed in Escherichia coli using Ac-Gln-Pro-Lys-Lys(pro)-AMC (oxo-11) as substrate by fluorescence assay
Conditions: not given

Row | IC50 [nM] | Compound
5 | 1400 | CCCCNC(=S)NCCCC[C@H](NC(=O)OCc1ccccc1)C(=O)N[C@@H](Cc1c[nH]c2ccccc12)C(=O)NC(C)C
6 | 440 | CCCC(=S)NCCCC[C@H](NC(=O)OCc1ccccc1)C(=O)N[C@@H](Cc1c[nH]c2ccccc12)C(=O)NC(C)C

Biological target: T4, NAD-dependent protein deacetylase sirtuin-2 (Homo sapiens) (UniProt Q8IXJ6)
T4 sequence (whole entry): T3 sequence (Q8IXJ6 whole entry)
Assay: Inhibition of human C-terminal His-tagged SIRT2 (50 to 356 residues) expressed in Escherichia coli using Ac-Gln-Pro-Lys-Lys(pro)-AMC (oxo-11) as substrate at 100 uM by fluorescence assay relative to control
Conditions: not given

Row | inhibition [%] | Compound
7 | 17 | CC(C)NC(=O)[C@H](Cc1c[nH]c2ccccc12)NC(=O)[C@H](CCCCNC(=O)C(F)F)NC(=O)OCc1ccccc1
8 | 3 | CC(C)NC(=O)[C@H](Cc1c[nH]c2ccccc12)NC(=O)[C@H](CCCCNC(=O)C(F)(F)F)NC(=O)OCc1ccccc1 (Cbz-Lys(Tfa)-Trp-NHiPr)

Biological target: T1, NAD-dependent protein deacetylase sirtuin-1 (Homo sapiens)
Assay: Inhibition of human N-terminal GST-tagged SIRT1 (193 to 741 residues) expressed in Escherichia coli preincubated with NAD+ for 30 mins using Ac-Gln-Pro-Lys-Lys(Ac)-AMC (oxo-10) as substrate at 1 to 100 uM measured after 90 mins by fluorescence assay
Conditions: dose microM 1-100, time 120.0 min
Summary of the method: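 Recombinant SIRT1 (100 nM) preincubated 30 min with compound, either with or without NAD+ (500 μM), before the fluorogenic deacetylation read-out. Single-dose %-inhibition. Two independent experiments in duplicate, standard deviation.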

Row | inhibition | Compound
9 | Active | CCCCNC(=S)NCCCC[C@H](NC(=O)OCc1ccccc1)C(=O)N[C@@H](Cc1c[nH]c2ccccc12)C(=O)NC(C)C
10 | inactive | CC(C)NC(=O)[C@H](Cc1c[nH]c2ccccc12)NC(=O)[C@H](CCCCNC(=O)C(F)F)NC(=O)OCc1ccccc1
11 | inactive | CC(C)NC(=O)[C@H](Cc1c[nH]c2ccccc12)NC(=O)[C@H](CCCCNC(=O)C(F)(F)F)NC(=O)OCc1ccccc1 (Cbz-Lys(Tfa)-Trp-NHiPr)
12 | Active | CCCC(=S)NCCCC[C@H](NC(=O)OCc1ccccc1)C(=O)N[C@@H](Cc1c[nH]c2ccccc12)C(=O)NC(C)C

Biological target: T5, NAD-dependent protein deacetylase sirtuin-3, mitochondrial (Homo sapiens) (UniProt Q9NTG7)
T5 sequence (whole entry): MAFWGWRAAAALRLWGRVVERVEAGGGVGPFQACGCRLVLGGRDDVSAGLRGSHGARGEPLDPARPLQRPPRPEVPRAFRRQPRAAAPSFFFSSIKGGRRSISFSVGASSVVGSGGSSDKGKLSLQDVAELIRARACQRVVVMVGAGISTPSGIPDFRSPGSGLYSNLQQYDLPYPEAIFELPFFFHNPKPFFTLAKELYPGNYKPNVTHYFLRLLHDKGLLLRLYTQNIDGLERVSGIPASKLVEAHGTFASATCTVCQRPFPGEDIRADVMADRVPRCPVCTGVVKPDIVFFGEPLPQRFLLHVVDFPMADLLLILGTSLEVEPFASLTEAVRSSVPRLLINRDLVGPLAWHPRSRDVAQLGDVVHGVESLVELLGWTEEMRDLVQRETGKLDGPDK
Assay: Inhibition of human recombinant N-terminal GST-tagged SIRT3 (102 to 399 residues) deacetylation activity in presence of substrate and NAD+ at 15 uM after 60 mins measured by reversed-phase UPLC-MS analysis relative to control
Conditions: not given

Row | inhibition | Compound
13 | inactive | CCCC(=S)NCCCC[C@H](NC(=O)OCc1ccccc1)C(=O)N[C@@H](Cc1c[nH]c2ccccc12)C(=O)NC(C)C

Biological target: T1, NAD-dependent protein deacetylase sirtuin-1 (Homo sapiens)
Assay: Inhibition of SIRT1 in HEK293 cells assessed as increase in p53 acetylation co-treated with TSA at 25 uM for 6 hrs by western blot analysis
Assay type: cell-based
Conditions: not given
Summary of the method: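 HEK293 cells exposed 6 h to compound at 25 μM together with TSA (1 μM). Whole-cell lysates immunoblotted for Ac-p53 (K382) and total p53. Ratio Ac-p53/p53 normalized to DMSO control. Two independent experiments in duplicate, SEM.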

Row | inhibition | Compound
14 | inactive | CC(C)NC(=O)[C@H](Cc1c[nH]c2ccccc12)NC(=O)[C@H](CCCCNC(=O)C(F)(F)F)NC(=O)OCc1ccccc1 (Cbz-Lys(Tfa)-Trp-NHiPr)

Biological target: T5, NAD-dependent protein deacetylase sirtuin-3, mitochondrial (Homo sapiens)
Assay: Inhibition of human N-terminal GST-tagged SIRT3 (102 to 399 residues) expressed in Escherichia coli using Ac-Gln-Pro-Lys-Lys(but)-AMC (oxo-12) as substrate at 100 uM by fluorescence assay relative to control
Conditions: not given

Row | inhibition [%] | Compound
15 | 2 | CCCCNC(=S)NCCCC[C@H](NC(=O)OCc1ccccc1)C(=O)N[C@@H](Cc1c[nH]c2ccccc12)C(=O)NC(C)C
16 | 9 | CC(C)NC(=O)[C@H](Cc1c[nH]c2ccccc12)NC(=O)[C@H](CCCCNC(=O)C(F)F)NC(=O)OCc1ccccc1
17 | 5 | CC(C)NC(=O)[C@H](Cc1c[nH]c2ccccc12)NC(=O)[C@H](CCCCNC(=O)C(F)(F)F)NC(=O)OCc1ccccc1 (Cbz-Lys(Tfa)-Trp-NHiPr)
18 | 10 | CCCC(=S)NCCCC[C@H](NC(=O)OCc1ccccc1)C(=O)N[C@@H](Cc1c[nH]c2ccccc12)C(=O)NC(C)C

Biological target: T1, NAD-dependent protein deacetylase sirtuin-1 (Homo sapiens)
Assay: Inhibition of human recombinant N-terminal GST-tagged SIRT1 (193 to 741 residues) deacetylation activity in presence of substrate and NAD+ at 15 uM after 60 mins by reversed-phase UPLC-MS analysis relative to control
Conditions: not given

Row | inhibition | Compound
19 | inactive | CCCC(=S)NCCCC[C@H](NC(=O)OCc1ccccc1)C(=O)N[C@@H](Cc1c[nH]c2ccccc12)C(=O)NC(C)C
